Published values pooled from the literature.
Protocols differ between the studies behind these lines.
Target: Tau-tubulin kinase 1 (TTBK1, Homo sapiens, UniProt Q5TCY1)
Effect on: enzyme activity
Action: inhibitor

`COc1cc(Cl)c(C(=O)N[C@@H](CN[C@H]2CC[C@@H](N)CC2)Cc2ccc(C#N)cc2)cc1-c1ccc(CN[C@H](C)c2ccc(C)cc2)o1` gave a remaining activity of 99% (1 µM).
`CC(C)(O)[C@H]1CC[C@H](Nc2ccc3ncc(-c4cccc(C(F)(F)F)c4)n3n2)CC1` has a remaining activity of 95.8% (1 µM).
For `COc1cc(/C=C/C(=O)CC(=O)/C=C/c2ccc(O)c(OC)c2)ccc1O`, the activity vs control was 102% (1 µM).
For `COc1cc(Nc2cnc(C#N)c(O[C@H](C)CN(C)C)n2)ncc1-c1cnn(C)c1`, the remaining activity was 98% (radiometric; 1 µM).
`O=C(Nc1cnn(-c2csc(C(=O)NC3COC3)c2)c1)Nc1c(F)cccc1Cl` gave a remaining activity of 82.3% (5 µM).
`CN1CC(Oc2cnc(C#N)cc2-c2ccn3nc(NC(=O)C4CC4)cc3c2)C1` gave an inhibition of 1% (1 µM).
`Cc1sc(C(=O)NC2COC2)cc1-n1cc(NC(=O)Nc2c(F)cccc2Cl)cn1` has a remaining activity of 113% (10 µM).
With `Cc1ccc(C(=O)NCc2ccsc2)cc1C#Cc1cn(C(C)C)c2ncnc(N)c12` the activity vs control was 104% (1 µM).
